Series [1] is described as follows: Selectivity index, ratio of CC50 for human HSB2 cells to EC50 for Human herpesvirus 6 GS infected in human HSB2 cells. Format: toxicity, cell-based. The following applies: read-out: Ratio CC50/EC50.
Series [2] is described as follows: Selectivity index, ratio of CC50 for human BCBL1 cells to EC50 for Human herpesvirus 8 infected in human BCBL1 cells. Format: toxicity, cell-based. To be noted: read-out: Ratio CC50/EC50.
A further series concerns Human alphaherpesvirus 1. The experiment in a line: Antiviral activity against HSV1 SC16-S1 harboring TK A265T/C336Y mutant gene infected in HFF after 3 days by plaque reduction assay. The following applies: Human alphaherpesvirus 1, SC16-S1, 72 h. Format: functional, organism-based. The method in brief: (§1)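 Confluent HFF monolayers (passage <10) were infected in triplicate wells at 20–30 plaques per well, with 1 h adsorption and rocking every 15 min. Six serial dilutions (top 100 μM) were made in MEM with 2% FBS and pooled human immunoglobulin. Cells were incubated 3 days and stained with crystal violet. Plaques were counted, and EC50 was interpolated from plaque reduction.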
For orientation: Plaque reduction counts the foci of infection that form in a cell layer.

Series [3] in a line: Cytotoxicity against human HSB2 cells after 3 days by MTS assay. Format: cell-based, CCRF-HSB-2. (In general: Formazan colour is commonly taken as a measure of viable cells.)
Series [4] concerns Human alphaherpesvirus 2. As to the kind of experiment: Antiviral activity against HSV2 infected in BALB/c mouse assessed as virus-induced mortality rate at 10 mg/kg, po BID administered 48 hrs post infection. Format: functional.
In series [5] the test system is Human betaherpesvirus 5. The experiment in a line: Antiviral activity against human cytomegalovirus AD169 infected in HFF after 8 to 10 days by plaque reduction assay. Format: functional, organism-based. To be noted: Human betaherpesvirus 5, AD169. The method in brief: (§2)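 Plaque reduction on confluent HFF monolayers in triplicate wells: 1 h adsorption, then six serial compound dilutions (top 100 μM) in MEM with 2% FBS, no immunoglobulin. Incubation was 8 days for HCMV and 10 days for VZV. Plaques were stained with 0.017% neutral red in PBS and counted microscopically. EC50 was interpolated at 50% plaque reduction.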

A short description of series [6]: Selectivity index, ratio of CC50 for HFF to EC50 for human cytomegalovirus AD169 infected in HFF.
Series [7] relates to Human alphaherpesvirus 2. As to the kind of experiment: Antiviral activity against HSV2 harboring frameshift mutation in TK infected in HFF after 3 days by plaque reduction assay. Format: functional, organism-based. To be noted: Human alphaherpesvirus 2, 72 h. A digest of the protocol: as §1
In series [8] the test system is Human alphaherpesvirus 2. The experiment in a line: Antiviral activity against HSV2 MS infected in HFF after 3 days by plaque reduction assay. Format: functional, organism-based. The following applies: Human alphaherpesvirus 2, MS, 72 h. The method in brief: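 Confluent primary HFF monolayers (passage <10), triplicate wells, virus dosed at 20–30 plaques/well. Adsorption was 1 h with rocking every 15 min. Six serial dilutions, top 100 μM, were made in MEM with 2% FBS plus pooled human immunoglobulin. After 3 days, wells were stained with 0.1% crystal violet in 20% methanol and plaques counted microscopically. EC50 was interpolated.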

In series [9] the test system is Human alphaherpesvirus 2. As to the kind of experiment: Antiviral activity against HSV2 AG-3 harboring TK Q105P mutant gene infected in HFF after 3 days by plaque reduction assay. Format: functional, organism-based. To be noted: Human alphaherpesvirus 2, AG-3, 72 h. The method in brief:
as §1

For series [10], the system named is Human alphaherpesvirus 2. The experiment in a line: Antiviral activity against 4'-thioIDU-resistant HSV2 infected in HFF assessed as inhibition of viral DNA synthesis-associated incorporation in DNA by immunofluorescence assay. In kind it is functional, organism-based. The method in brief: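 HFF on coverslips were infected with HSV-2 MS or the resistant isolate (MOI 0.2 PFU/cell) for 48 h. Cells were pulsed with BrdUrd or 10 μM test compound for 30 min before fixation. Incorporation was detected with a cross-reacting anti-BrdUrd monoclonal antibody, infected cells with anti-155-kDa nucleocapsid antibody, and nuclei with DAPI.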

The test system of series [11] is Human alphaherpesvirus 2. As to the kind of experiment: Antiviral activity against HSV2 infected in BALB/c mouse assessed mean time to virus-induced death at 10 mg/kg, po BID administered 72 hrs post infection. Format: functional.
Series [12] has as its system Human alphaherpesvirus 2. The experiment in a line: Antiviral activity against HSV2 infected in BALB/c mouse assessed mean time to virus-induced death at […], po BID administered 24 hrs post infection. Format: functional.
Series [13] deals with Human alphaherpesvirus 2. As to the kind of experiment: Antiviral activity against HSV2 infected in BALB/c mouse assessed as virus-induced mortality rate at 30 mg/kg, po BID administered 72 hrs post infection. Format: functional.
Series [14] has as its system Human betaherpesvirus 5. As to the kind of experiment: Antiviral activity against human cytomegalovirus RC314 harboring UL97 K355M mutant gene infected in HFF after 8 to 10 days by plaque reduction assay. In kind it is functional, organism-based. The following applies: Human betaherpesvirus 5, RC314. A digest of the protocol: (§3)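 Plaque reduction in confluent HFF with six serial dilutions (top 100 μM) and no immunoglobulin added. Virus was adsorbed 1 h on triplicate wells. Cells were incubated 8 days, stained with 0.017% neutral red in PBS, and plaques counted. EC50 is the concentration reducing plaque number by 50%.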

In another series the test system is Human alphaherpesvirus 3. As to the kind of experiment: Antiviral activity against VZV Ellan infected in HFF after 8 to 10 days by plaque reduction assay. In kind it is functional, organism-based. To be noted: Human alphaherpesvirus 3, Ellan. The method in brief: as §2
The test system of series [15] is Human alphaherpesvirus 2. As to the kind of experiment: Antiviral activity against HSV2 infected in BALB/c mouse assessed as virus-induced mortality rate at 30 mg/kg, po BID administered 48 hrs post infection. In kind it is functional.
For series [16], the system named is Human alphaherpesvirus 2. The experiment in a line: Antiviral activity against HSV2 11680 harboring TK R223H mutant gene infected in HFF after 3 days by plaque reduction assay. Format: functional, organism-based. To be noted: Human alphaherpesvirus 2, 11680, 72 h. A digest of the protocol: as §1
Series [17] relates to Human alphaherpesvirus 2. The experiment in a line: Antiviral activity against HSV2 infected in BALB/c mouse assessed mean time to virus-induced death at 10 mg/kg, po BID administered 24 hrs post infection. In kind it is functional.
Series [18] concerns Human alphaherpesvirus 2. The experiment in a line: Antiviral activity against HSV2 infected in BALB/c mouse assessed as virus-induced mortality rate at 10 mg/kg, po BID administered 24 hrs post infection. In kind it is functional.
The test system of series [19] is Human betaherpesvirus 5. The experiment in a line: Antiviral activity against human cytomegalovirus C8914-6 harboring UL97 I244V, L595F and UL54 L501F mutant gene infected in HFF after 8 to 10 days by plaque reduction assay. Format: functional, organism-based. The following applies: Human betaherpesvirus 5, C8914-6. The method in brief:
as §3

The nature of series [20]: Antiviral activity against Human herpesvirus 6 GS infected in human HSB2 cells assessed as inhibition of viral replication after 7 days. To be noted: Human betaherpesvirus 6A, HSB2, 168 h. In kind it is functional, cell-based, Human herpesvirus 6 (strain GS). A digest of the protocol: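 HSB-2 cells, 2 × 10^4 per well in RPMI 1640 with 10% FBS, received compound dilutions in triplicate wells. Cells were infected with HHV-6A strain GS and kept 7 days at 37°C. Total DNA was denatured and immobilized on nylon membrane. Viral DNA was then measured by digoxigenin-labeled probe hybridization and anti-hapten antibody detection with densitometric quantitation.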

A further series has as its system Human gammaherpesvirus 4. As to the kind of experiment: Antiviral activity against Epstein-Barr virus infected in human Akata cells after 72 hrs. Format: functional, organism-based. The following applies: human gammaherpesvirus 4, Akata. A digest of the protocol:
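Akata cells were kept in RPMI 1640 with 10% FBS. Compound ranged 100 to 0.032 μM. Latent cells were induced to lytic infection with 50 μg/ml goat anti-human IgG, and 4 × 10^4 cells were added per well. After 72 h, DNA was alkali/NaCl-denatured, blotted to nylon membrane, and viral DNA quantified by digoxigenin-probe hybridization with anti-hapten antibody detection.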

As usually defined, the EC50 is the midpoint of the concentration-response curve. Broadly, the CC50 is the concentration that lowers cell viability or growth by half. Higher therefore signals lower toxicity to the cells.

The structures appear in SMILES notation. The source made the active and inactive calls. The calls are words filed in the database; no cut-off is given here. Bounds are passed on as bounds.

Take `O=c1[nH]c(=O)n([C@H]2C[C@H](O)[C@@H](CO)S2)cc1I`: the figures for the selectivity ratio in [1] and in series [2] were 1 and less than 3.6, respectively. Further, the EC50 was more than 444 µM in the series with Human alphaherpesvirus 1; 5.85 µM in the series with Human betaherpesvirus 5 [5]; 77 µM in the series with Human alphaherpesvirus 2 [7]; 0.45 µM in the series on Human alphaherpesvirus 2 [8]; more than 444 µM in the series on Human alphaherpesvirus 2 [9]; 6.5 µM in the series on Human betaherpesvirus 5 [14]. Besides, the EC50 with Human alphaherpesvirus 3 is 2 µM; in the series on Human alphaherpesvirus 2 [16], 246 µM; with Human betaherpesvirus 5 [19], 43 µM; in series [20], more than 100 µM; in the series with Human gammaherpesvirus 4, more than 0.16 µM. The compound further showed a CC50 at 72 h in series [3] of more than 100 µM. Besides, the Activity with Human alphaherpesvirus 2 [4] stood at 73%; in the series with Human alphaherpesvirus 2 [13], 100%; in the series on Human alphaherpesvirus 2 [15], 100%; with Human alphaherpesvirus 2 [18] it was 67%. In series [6], the “Ratio CC50/EC50” value was more than 17. For the same compound, in the series with Human alphaherpesvirus 2 [10], the inhibition result was “inactive”. The Time with Human alphaherpesvirus 2 [11] amounted to 10.7 days; in the series with Human alphaherpesvirus 2 [12] it was 8.2 days; with Human alphaherpesvirus 2 [17], 9.8 days.

For the origin of these results see ChEMBL document CHEMBL1649277, “Inhibition of herpesvirus replication by 5-substituted 4'-thiopyrimidine nucleosides” (Antimicrob Agents Chemother, 2009).
